Molecular target: VIM-2 metallo-beta-lactamase (Pseudomonas aeruginosa)
Test: VIM-2 metallo-beta-lactamase inhibitors, Ki determination, late-stage follow-up, biochemical, absorbance, probe candidates and analogs (AID 624083)
Conditions: recombinant VIM-2, nitrocefin hydrolysis absorbance 495 nm
Outline: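 System: VIM-2 enzyme | Quantity: VIM-2 at 0.1 nM final | Medium: HEPES buffer, pH 7.1, with zinc and Brij | Reagent: Nitrocefin substrate at varied concentrations | Compound dosing: Varied inhibitor concentrations | Timing: Enzyme reaction at room temperature | Signal: Absorbance at 495 nm tracking nitrocefin turnover over time | Read-out: Ki from mixed-inhibition regression | Repeats: Duplicates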

| SMILES | Ki [nM] |
| --- | --- |
| CN1CCN(NC(=O)CN2C(=O)/C(=C/c3c(Cl)ccc(Cl)c3Cl)SC2=S)CC1 | 183 |
| CN1CCN(NC(=O)CN2C(=O)/C(=C/c3c(Cl)cccc3Cl)SC2=S)CC1 | 1780 |

From PubChem BioAssay AID624083 (The Scripps Research Institute Molecular Screening Center, 2012)
